Screening results from PubChem BioAssay.
The list is not random: actives were taken first. Their share in the collection is about 1.8%.
M5 PAM – human M5 muscarinic receptor positive allosteric modulators, primary screen, CHO-K1 cells, Fluo-8 calcium fluorescence | Muscarinic acetylcholine receptor M5 (Homo sapiens), P08912 | CHO-K1 hM5, ACh EC20 PAM; 0% = ACh EC20, 100% = ACh EC100 | activation, % at 3 µM | 0.3% of 360,000 active | AID 624038, 2012;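 active = activation above the run cutoff, the mean activation of all test compounds plus 3 SD, cut at about 18% in these data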
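Measured by: Fluo-8 calcium fluorescence; material: human M5 receptor in CHO-K1 cells; schedule: Post-acetylcholine fluorescence recording 140 s; benchmarks: low control EC20 acetylcholine (0%), high control EC100 acetylcholine (100%); read-out: Max/basal fluorescence ratio as % of EC20–EC100 ACh window; compound: single dose, 3 µM nominal final test concentration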
M5 antag – human M5 muscarinic receptor antagonists, primary screen, CHO cells, Fluo-8 calcium fluorescence | AID 624040, 2012 | 0.59% of 360,000 active | inhibition, % at 3 µM | Muscarinic acetylcholine receptor M5 (Homo sapiens), P08912 | CHO-hM5 cells, ACh EC80;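 active = inhibition above a per-plate cutoff, the mean of that plate's test compounds plus 3 SD, cut at about 27% in these data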;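 note: 0% = acetylcholine EC80 with DMSO and 100% = DMSO without agonist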
M4 ag – human M4 muscarinic receptor agonists, primary screen, CHO-K1 cells, Fluo-8 calcium fluorescence; activation, % at 3 µM; Muscarinic acetylcholine receptor M4 (Homo sapiens), P08173; CHO-K1 hM4/Gqi5; vehicle 0%, full acetylcholine response 100%; AID 624127, 2012; 0.14% of 360,000 active;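 active = activation above the run mean over all test wells plus 3 SD, cut at about 32% in these data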;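 note: peak over basal fluorescence ratio per well then scaled between controls; 0% = DMSO wells and 100% = acetylcholine at EC100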
Target sequence (P08173 whole entry, looked up): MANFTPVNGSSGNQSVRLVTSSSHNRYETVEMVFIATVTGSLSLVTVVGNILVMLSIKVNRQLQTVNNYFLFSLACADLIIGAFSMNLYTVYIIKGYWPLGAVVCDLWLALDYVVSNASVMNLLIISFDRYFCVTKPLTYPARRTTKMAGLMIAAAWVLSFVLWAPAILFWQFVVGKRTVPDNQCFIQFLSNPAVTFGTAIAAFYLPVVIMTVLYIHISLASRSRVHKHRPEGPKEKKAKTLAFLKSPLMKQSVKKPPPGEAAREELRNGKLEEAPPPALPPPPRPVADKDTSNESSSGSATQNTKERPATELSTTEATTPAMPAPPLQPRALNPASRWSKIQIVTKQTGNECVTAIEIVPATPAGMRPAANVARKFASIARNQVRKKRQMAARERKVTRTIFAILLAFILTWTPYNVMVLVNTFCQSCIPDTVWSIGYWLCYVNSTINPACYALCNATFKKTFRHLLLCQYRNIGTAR
CHRM4 antagonist – human M4 muscarinic receptor antagonists, primary screen, CHO cells, Fluo-8 calcium fluorescence. Muscarinic acetylcholine receptor M4 (Homo sapiens), P08173. CHO-hM4 cells, ACh EC80. inhibition, % at 3 µM. 0.73% of 360,000 active;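 active = inhibition above its plate's cutoff, the mean inhibition of sample wells plus 3 SD, cut at about 27% in these data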;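 note: 0% = acetylcholine EC80 with DMSO and 100% = DMSO without agonist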
M5 ag – human M5 muscarinic receptor agonists, primary screen, CHO-K1 cells, Fluo-8 calcium fluorescence | CHO-K1 hM5 cells; 0% DMSO wells, 100% maximal acetylcholine response | activation, % at 3 µM | Muscarinic acetylcholine receptor M5 (Homo sapiens), P08912 | AID 624037, 2012 | 0.19% of 360,000 active;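 active = activation above the run's mean over test compounds plus 3 SD, cut at about 23% in these data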;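 note: signal is peak over basal fluorescence ratio across the kinetic read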
M4 PAM – human M4 muscarinic receptor positive allosteric modulators, primary screen, CHO-K1 cells, Fluo-8 calcium fluorescence. activation, % at 3 µM. 0.4% of 360,000 active. Muscarinic acetylcholine receptor M4 (Homo sapiens), P08173. AID 624126, 2012. CHO-K1 hM4/Gqi5, ACh EC20; 0% = ACh EC20, 100% = maximal ACh;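 active = activation above its plate's cutoff, the mean activation of sample wells plus 3 SD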
The depositor's hits bear a star.

SMILES	M5 PAM	M5 antag	M4 ag	CHRM4 antagonist	M5 ag	M4 PAM
CCc1nc2c(OCc3ccc(C#N)cc3)cccn2c1N(C)C(=O)C(C)C	1	0	0	-5	-2	7
COc1ccc(-n2c(-c3ccc(Cl)cc3)c[n+]3c2CCc2ccccc2-3)cc1	-4	11	1	24	-10	-14
CCN(C(=O)c1ccc(Cl)cc1[N+](=O)[O-])c1ccccc1C	-1	3	1	5	-9	-10
Cn1c(N)c(C(=O)CSc2nc3ccccc3c(=O)n2CCCN2CCOCC2)c(=O)n(C)c1=O	-10	5	5	-18	-1	-3
CN1/C(=C\C(=O)COC(=O)c2ccco2)C(C)(C)c2ccccc21	0	9	4	-2	-1	-7
Cc1ccc(OC(=O)CCNC(=O)c2ccccc2Cl)c(Br)c1	6	-13	1	-18	-4	8
COc1ccc(-c2csc3ncn(-c4ccccc4OC)c(=O)c23)cc1OC	-7	1	6	-25	-5	30*
Cc1ccc(C)n1-c1ccc(C(=O)NN)cc1	21*	8	2	-14	0	1
COc1ccnc(Oc2ccccc2)c1C(=O)N/C=N/OCc1ccc(F)cc1Cl	-16	14	35*	20	6	-13
O=C(NCc1ccon1)C1CCC(=O)N(CCc2ccc(Cl)cc2)C1 (stereo not drawn)	21*	-6	1	-9	-2	16*
Cc1nc(NCCc2ccccc2)sc1C(=O)N(C)C	6	-1	1	-12	-2	5
CC(C)c1ccc(/C=C/C(=O)NC(=S)Nc2ccc(CN3CCOCC3)cc2)cc1	-18	41*	3	14	-8	-14
COc1cccc(-n2c(SCC(=O)NCc3ccco3)nnc2-c2c[nH]c3ccccc23)c1	-3	3	0	-16	0	9
CCCC1(c2ccccc2)NC(=O)N(CC(=O)NCc2ccc(OC)cc2)C1=O (stereo not drawn)	-1	2	2	2	-4	21*
CS(=O)(=O)N1CCC(C(=O)Nc2ccc(C(N)=O)cc2)CC1	-7	14	-1	5	-3	-2
Cc1ccn2c(NCc3ccccc3)c(-c3cccs3)nc2c1	1	-12	2	-18	-10	20*
O=C(Nc1cccc([N+](=O)[O-])c1)NN1CCCCCC1	-20	30*	14	11	6	-4
CN(C)C(C)(C)C#CC(O)(c1ccccc1)c1ccccc1	-33	83*	0	53*	-13	-25
CC1CCN(CC(=O)Nc2ccccc2-c2ccccc2)CC1	-24	9	-2	27*	-6	-13
CC(Oc1ccc2c(-c3ccccc3)cc(=O)oc2c1)C(=O)O (stereo not drawn)	-5	12	0	27*	-1	-12
Cc1oc(-c2ccc(Cl)cc2)nc1CS(=O)CC(=O)NCCCN1CCN(Cc2ccccc2)CC1 (stereo not drawn)	-12	31*	6	9	-7	-12
CC(=O)Nc1cccc(NC(=O)Cc2cccs2)c1	-7	11	0	9	0	-7
C/C(=N/NC(=O)C1CC1(c1ccccc1)c1ccccc1)c1ccco1 (stereo not drawn)	-1	2	-1	9	0	-4
O=C(CC1SC(N2CCCC2)=NC1=O)Nc1ccc(C(=O)NCc2ccc(F)cc2)cc1 (stereo not drawn)	-1	-1	-1	-9	2	17
